Compound activity as filed in PubChem BioAssay.
Only some compounds are listed: those with a hit (about 1.1% of all), similar ones and a draw of the others.
Rin1-Abl PPI inh: inhibitors of Rin1-Abl protein binding, primary screen, biochemical, TR-FRET | inhibition, % at 7.35 µM | 360,000 tested, 0.4% active; in the data active = inhibition above about 5%, passing the limit was not always enough
ERAP1 inh: human ERAP1 aminopeptidase inhibitors, primary screen, biochemical, single point, plate reader | Endoplasmic reticulum aminopeptidase 1 (Homo sapiens), Q9NZ08 | recombinant ERAP1, Leu-AMC fluorescence, 60 min | inhibition, % at 10.7 µM | 340,000 tested, 0.15% active | AID 652197, 2013;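 active = mean replicate inhibition of at least 30%, or all replicates individually reaching that 30% level; inactive = mean below 30% and not every replicate reaching it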;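 also: 0% = neutral control wells and 100% = L-leucinethiol positive control wells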
Target sequence (Q9NZ08 whole entry, looked up): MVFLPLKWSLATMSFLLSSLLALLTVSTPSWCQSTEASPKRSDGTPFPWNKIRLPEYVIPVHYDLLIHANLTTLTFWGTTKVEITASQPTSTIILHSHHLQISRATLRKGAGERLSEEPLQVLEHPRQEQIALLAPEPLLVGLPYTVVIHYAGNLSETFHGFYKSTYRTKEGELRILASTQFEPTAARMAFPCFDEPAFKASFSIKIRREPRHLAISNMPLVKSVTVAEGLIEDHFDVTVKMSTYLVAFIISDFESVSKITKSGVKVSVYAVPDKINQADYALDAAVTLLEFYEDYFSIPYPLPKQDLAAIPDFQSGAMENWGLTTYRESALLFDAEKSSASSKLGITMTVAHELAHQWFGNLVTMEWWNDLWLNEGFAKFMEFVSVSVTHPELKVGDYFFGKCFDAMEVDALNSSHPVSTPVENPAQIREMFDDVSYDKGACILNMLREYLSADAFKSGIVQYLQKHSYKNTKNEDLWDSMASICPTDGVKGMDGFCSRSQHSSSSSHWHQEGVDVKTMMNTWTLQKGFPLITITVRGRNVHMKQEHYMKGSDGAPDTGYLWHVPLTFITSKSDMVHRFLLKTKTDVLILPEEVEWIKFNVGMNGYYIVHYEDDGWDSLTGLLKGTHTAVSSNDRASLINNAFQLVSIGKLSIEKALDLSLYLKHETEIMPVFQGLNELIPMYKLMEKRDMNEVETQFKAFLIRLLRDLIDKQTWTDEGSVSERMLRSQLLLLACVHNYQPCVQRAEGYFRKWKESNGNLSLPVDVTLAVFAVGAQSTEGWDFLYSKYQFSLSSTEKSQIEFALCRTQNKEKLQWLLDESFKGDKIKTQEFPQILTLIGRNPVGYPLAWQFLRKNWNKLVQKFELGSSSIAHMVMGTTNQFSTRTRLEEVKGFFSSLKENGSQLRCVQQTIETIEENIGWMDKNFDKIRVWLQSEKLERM
ERp5 inh: inhibitors of ERp5-driven insulin aggregation, primary screen, biochemical, turbidity, absorbance 650 nm, single point; 90 min; inhibition, % at 9.99 µM; 350,000 tested, 0.05% active; AID 651711, 2012;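 active = mean replicate inhibition above about 25%, with every replicate also reaching it, limit read from the data, passing the limit was not always enough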
CAL PDZ FP-1: CAL PDZ peptide-binding inhibitors, primary screen, biochemical, fluorescence polarization, Cer-tagged CAL PDZ, HTS; purified CAL PDZ, TMR-peptide fluorescence polarization, 1 h; 330,000 tested, 0.02% active; Golgi-associated PDZ and coiled-coil motif-containing protein (Homo sapiens), Q9HD26; AID 504414, 2011; inhibition, % at 20 µM;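 active = highest replicate inhibition of at least 40%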;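 also: plate controls were DMSO neutral control wells for no effect and unlabeled competitor peptide control wells for full effect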
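material = purified tagged CAL PDZ domain construct (CerCALP) | compound dosing = 20 µM, one dose | times = 1 h at RT | measured by = fluorescence polarization from S- and P-plane intensities, G-factor corrected | read-out = inhibition from polarization loss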
CAL PDZ FP-2: untagged CAL PDZ binding inhibitors, primary screen, biochemical, fluorescence polarization, HTS; Golgi-associated PDZ and coiled-coil motif-containing protein (Homo sapiens), Q9HD26; purified CAL PDZ, TMR-peptide fluorescence polarization, 1 h; inhibition, % at 24.9 µM; 300,000 tested, 0.92% active;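 active = mean inhibition of at least 30% with at least half of replicates also reaching 30%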;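 also: 0% = DMSO neutral control and 100% = excess unlabeled competitor peptide PRC23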
PDI turbidity: inhibitors of human PDI, primary screen, biochemical, turbidity, single point, plate reader. 350,000 tested, 0.052% active. PDI insulin aggregation turbidity, A650, 90 min. inhibition, % at 10 µM. Protein disulfide-isomerase (Homo sapiens), P07237;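 active = mean inhibition across replicates of 30% or more, whatever share of single replicates reach that level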
Starred values were filed as active, the others as inactive; nt = not tested or not shown; + = active, no number; ! = a repeat was not active.

SMILES | Rin1-Abl PPI inh | ERAP1 inh | ERp5 inh | CAL PDZ FP-1 | CAL PDZ FP-2 | PDI turbidity
c1ccc(-c2noc(CC3CCCCC3)n2)cc1 | -1.3 | -6.5 | 2.9 | -0.7 | 40.3* | -3.5
Nc1ccccc1SC(CC(=O)c1ccccc1)c1cccc([N+](=O)[O-])c1 (centres undefined) | -0.6 | -1.2 | 5.0 | nt | nt | 56.4*
COc1cc(C(=O)NCCNC(=O)C2CCCNC2=O)cc(OC)c1OC (centres undefined) | -0.7 | 0.0 | 3.3 | 0.0 | 39.7* | 5.4
COc1ccc(S(=O)(=O)Nc2ccc3c(c2)CC(=O)N([C@H](C)CO)C[C@@H](C)[C@H](CN(C)C(=O)NC2CCCCC2)O3)cc1 | nt | 1.9 | 0.1 | nt | nt | nt
CCCC(=O)N1CCN(c2ccc(NC(=S)NC(=O)c3cccc(C)c3)cc2)CC1 | -3.4 | -4.2 | 0.6 | -1.3 | 74.8* | 3.9
CCOC(=O)CCCc1sc(N)nc1-c1[nH]c(=O)[nH]c1C | 62.6* | nt | nt | 0.9 | -2.6 | 9.1
Cc1ccnc(NC(=O)c2ccc(COc3c(F)c(F)cc(F)c3F)o2)c1 | -2.9 | 5.5 | -3.7 | -0.5 | nt | -2.8
CN(C)c1nc(NCc2ccccc2)nc(Oc2ccc(=O)[nH]n2)n1 | 1.4 | nt | nt | -0.5 | 40.0* | -2.5
C[C@@H]1CN([C@@H](C)CO)C(=O)c2cc(NC(=O)Nc3ccc(C(F)(F)F)cc3)ccc2O[C@H]1CN(C)C(=O)Nc1ccc(C(F)(F)F)cc1 | nt | 1.3 | 0.5 | nt | nt | nt
Cc1ccc2cc(C(c3nnnn3Cc3ccccc3)N3CCc4ccccc43)c(=O)[nH]c2c1C (centres undefined) | -127.4 | nt | nt | 0.2 | 81.1* | -3.6
Cc1ccc(-c2ccc(S(=O)(=O)NCc3ccco3)cc2)cc1 | 1.1 | -0.7 | -1.3 | 0.0 | + | 1.6
C[C@@H]1CCCCO[C@H](CN(C)C(=O)CCC(F)(F)F)[C@@H](C)CN([C@H](C)CO)C(=O)c2cc(NC(=O)Nc3ccccc3)ccc2O1 | nt | -0.9 | 4.1 | nt | nt | nt
CC(=O)N1CC[C@@H]2[C@@H](CO)Nc3ccc(-c4ccccc4)cc3[C@@H]21 | nt | 2.1 | 3.8 | nt | nt | nt
Nc1c(C(=O)NCC2CCCO2)sc2nc3c(c(-c4ccco4)c12)CC/C3=C\c1ccco1 (centres undefined) | 5.6* | 2.0 | 12.9 | 0.9 | 1.0 | 9.1
CS(=O)(=O)c1ccc2nc(N)sc2c1 | -0.5 | nt | nt | -1.6 | -0.2 | 10.9
CN(CC(=O)Nc1ccccc1C(F)(F)F)C(=O)CSc1nnc(-c2ccncc2)n1C | -1.0 | 34.7* | -1.4 | 1.1 | nt | -3.0
COC(=O)C1=C(C)NC(C)=C(C(=O)OC)C1C(=O)OC(C)C(=O)c1ccccc1 (centres undefined) | -2.1 | 7.3 | 2.5 | -0.5 | 50.2*! | 8.9
O=C(NNC(=O)c1ccc[nH]1)Nc1cccc(C(F)(F)F)c1 | 0.2 | nt | -1.4 | -0.7 | 71.0* | -2.0
CCn1nnnc1SCC(=O)c1cc(OC)ccc1OC | -3.1 | nt | nt | 0.2 | 40.8* | -4.8
COCc1cn(CC[C@H]2CC[C@@H](NC(=O)Nc3ccc4c(c3)OCO4)[C@@H](CO)O2)nn1 | nt | -3.4 | 1.8 | nt | nt | nt
O=C(Nc1cccc(S(=O)(=O)N2CCOCC2)c1)c1ccccn1 | 0.1 | 1.8 | 3.2 | 0.6 | 75.3* | -4.1
CCOc1ccc(C(=O)/C=C/c2ccc(OC)c(OC)c2)cc1 | 0.0 | 4.3 | -1.1 | -1.5 | 60.5* | 10.2
CCN1CCN(S(=O)(=O)CC2(C)C3CCC2(C)C(=O)C3Br)CC1 (centres undefined) | -4.8 | -2.3 | 4.2 | -0.4 | 41.1* | -2.5
COCCCn1c(C(=O)N2CCOCC2)cc2c(=O)n3ccccc3nc21 | 2.7 | 54.4* | 2.4 | -1.9 | -6.5 | -2.2
CCCCCCCCCC(=O)N/N=C/c1ccc(C)s1 | 3.3 | nt | nt | 16.7 | 49.4* | 0.7
SMILES | Rin1-Abl PPI inh | ERAP1 inh | ERp5 inh | CAL PDZ FP-1 | CAL PDZ FP-2 | PDI turbidity
Nc1c(Cl)cc(N=Nc2ccccc2)cc1Cl | -0.3 | -1.8 | -1.9 | 0.1 | + | 5.4
O=C(Nc1cccc(-n2cnnn2)c1)c1ccc(C(F)(F)F)cc1 | 1.6 | 1.1 | -2.8 | -7.4 | nt | 0.7
COc1ccc(CC(=O)Nc2ccc(S(=O)(=O)Nc3cc(C)on3)cc2)cc1 | -0.9 | nt | nt | -1.2 | 48.9* | 5.1
Cc1cc(C)cc(OCC(=O)Nc2ccccc2C(=O)N2CCOCC2)c1 | -1.1 | -1.2 | 0.8 | 15.6 | 4.4 | 37.2*
Cc1ccccc1N1CC(C(=O)Nc2ccc(S(=O)(=O)N3CCOCC3)cc2)CC1=O (centres undefined) | 1.1 | 0.4 | 1.3 | -2.3 | -4.3 | 16.2
O=C(CN1C(=O)c2ccccc2S1(=O)=O)Nc1ccon1 | 2.8 | -5.4 | 2.5 | 1.0 | -4.8 | 15.0
Cc1ccccc1-n1nc2c(c1NC(=O)c1cc3ccccc3oc1=O)CS(=O)C2 (centres undefined) | -1.5 | nt | nt | nt | 97.5* | -5.0
COc1ccc(C2C(C(=O)c3ccco3)=C(O)C(=O)N2CC2CCCO2)cc1OC (centres undefined) | -2.9 | 5.7 | -4.3 | 0.0 | 52.0* | -4.0
CCCN(C)C[C@@H]1Oc2cc(C#Cc3ccc(OC)cc3)ccc2S(=O)(=O)N([C@@H](C)CO)C[C@@H]1C | nt | -2.7 | 1.6 | nt | nt | nt
CC(=O)N[C@@H]1C=C[C@H](CC(=O)NCc2ccc(Cl)cc2)O[C@H]1CO | nt | 0.7 | -2.8 | nt | nt | nt
OCCC1CN(Cc2cnc(N3CCCC3)s2)CCN1C1CCCC1 (centres undefined) | 1.8 | 2.7 | -3.5 | -0.4 | 1.8 | 5.9
C[C@H](CO)N1C[C@H](C)[C@@H](CN(C)C(=O)c2ccccc2)Oc2ncc(C3=CCCC3)cc2C1=O | nt | 0.4 | 1.4 | nt | nt | nt
Cc1cccc(C)c1NC(=O)CSc1nnc(-c2ccco2)n1N | 4.8 | nt | nt | -1.4 | -2.2 | 6.2
CCNc1ccc(C(=O)NN=C2CCCC2)cc1[N+](=O)[O-] | -6.9 | -0.2 | -4.1 | 0.2 | 31.5* | -0.9
COc1ccc(CNC(=O)c2ccc(NC(=O)CC3SC(N4CCCCC4)=NC3=O)cc2)cc1 (centres undefined) | 6.3 | nt | nt | -0.2 | -2.0 | 4.3
C[C@@H]1CN([C@H](C)CO)C(=O)Cc2cc(NC(=O)Nc3cccc4ccccc34)ccc2O[C@H]1CN(C)C(=O)Nc1cccc2ccccc12 | nt | -1.5 | 14.9 | nt | nt | nt
CCn1c(SCC(=O)Nc2ccc(OC)c(OC)c2)nnc1-c1cccs1 | 1.4 | nt | nt | -0.9 | -2.5 | -13.1
Cc1ccc2c(CN3CCCc4ccccc43)cc(=O)oc2c1C | -2.8 | nt | nt | nt | 49.0* | 1.3
O=C(CCNC(=O)C1CCN(S(=O)(=O)c2ccc(F)cc2)CC1)Nc1nccs1 | 3.3 | -1.2 | 4.8 | 0.0 | -1.9 | -5.4
C[C@@H]1CN([C@H](C)CO)C(=O)c2cccc(NC(=O)Nc3ccc(C(F)(F)F)cc3)c2O[C@H]1CN(C)S(=O)(=O)c1ccc(F)cc1 | nt | -0.2 | 3.5 | nt | nt | nt
